Source: PubChem (Broad Institute)
Most compounds without a hit are left out; they make up all but 3.2% or so of the library.
PfHsp90 set2: growth inhibition of PfHsp90-expressing yeast, primary screen, antimalarial PfHsp90 inhibitor project, S. cerevisiae, BacTiter-Glo luminescence, single point, set 2. BacTiter-Glo ATP, 48 h; yeast lacking PDR1 and PDR3 efflux regulators. inhibition, % at 9.4 µM. 310,000 tested, 0.32% active. AID 504621, 2011;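 active = every replicate shows inhibition above about 80%, whatever the replicate mean, limit read from the data; inconclusive = mean inhibition reaches the set limit but some replicate falls short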;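 note: 0% = DMSO neutral controls and 100% = 20 µM radicicol positive controls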
DENV2 CPE rescue: inhibitors of DENV2 cytopathic effect, primary screen, cell-based, plate reader, single concentration; DENV2-infected cells, cytopathic effect rescue; CPE inhibition, % at 9.99 µM; 350,000 tested, 1.7% active; AID 651640, 2012; in the data active = CPE inhibition above about 20%, passing the limit was not always enough; inconclusive = no clear call, values can overlap the other calls; tested in BHK-21 cells;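 note: 0% = median of neutral control wells and 100% = median of positive control wells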
S100A4 MyoIIA: inhibitors of S100A4-myosin IIA peptide binding, primary screen, biochemical, fluorescence polarization, TAMRA-MyoIIA peptide | Protein S100-A4 (Homo sapiens), P26447 | inhibition, % at 10.7 µM | 360,000 tested, 0.14% active;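 active = mean inhibition of at least 70% across replicates, with every replicate also reaching that level; inconclusive = mean inhibition reaches 70% but some replicates fall short; inactive = mean inhibition below 70%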
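Test system: S100A4 monomer protein; Medium: HEPES pH 7.2 with CaCl2, KCl, NaCl, DTT, Triton; Probe or stimulus: TAMRA-labelled myosin IIA heavy-chain peptide probe, 5 nM; Doses: one dose per compound; Times: polarization read 5 min after assay mix addition, stable 5–60 min; Benchmarks: neutral control DMSO, positive control TFP.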
Cneo AK release: Cryptococcus neoformans cell lysis inducers, primary screen, AK release luminescence, single concentration | lysis activity, % at 15 µM | 360,000 tested, 0.2% active | AID 651654, 2012 | C. neoformans lysis, adenylate kinase release luminescence, 4 h; normalised: neutral wells 0, clomiphene wells 100;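 active = mean lysis activity across replicates of at least 80%, whatever share of replicates individually reach that level; inactive = mean lysis activity below 80%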
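Material: C. neoformans cells; Schedule: 4 h static compound exposure, 37 °C, read 1 h post-reagent; Measured by: adenylate kinase release luminescence; Read-out: signal increase indicating cell lysis; Controls: Clomiphene as positive lysis control.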
rRNA inh HTS: reduced GFP signal of wild-type E. coli, primary screen, bacterial rRNA inhibitor project, GFP/RFP fluorescence, OD600, single point. E. coli WT GFP vs humanized-ribosome RFP mutants, 24 h; hits give low values; DMSO median 0, no signal -100. GFP signal change (wild-type ribosome), % (concentration not given with the values). 350,000 tested, 1.6% active. AID 720706, 2013;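 active = significant combined selectivity score with lowered wild-type GFP, culture density cut under 30%, mutant RFP and density less affected; inactive = any of these conditions unmet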
AF4-AF9 inh: inhibitors of AF4 peptide binding to AF9, primary screen, biochemical, AlphaScreen, biotin-AF4 peptide, FLAG-AF9, single point; Protein AF-9 (Homo sapiens), P42568; 350,000 tested, 0.47% active; inhibition, % at 10 µM;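 active = every replicate reaching a set inhibition limit, whatever the replicate mean, cut at about 25% in these data; inconclusive = mean inhibition reaches that limit but some replicates miss it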;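 note: 0% = plate neutral control median and 100% = total signal loss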
Target sequence (P42568 whole entry, looked up): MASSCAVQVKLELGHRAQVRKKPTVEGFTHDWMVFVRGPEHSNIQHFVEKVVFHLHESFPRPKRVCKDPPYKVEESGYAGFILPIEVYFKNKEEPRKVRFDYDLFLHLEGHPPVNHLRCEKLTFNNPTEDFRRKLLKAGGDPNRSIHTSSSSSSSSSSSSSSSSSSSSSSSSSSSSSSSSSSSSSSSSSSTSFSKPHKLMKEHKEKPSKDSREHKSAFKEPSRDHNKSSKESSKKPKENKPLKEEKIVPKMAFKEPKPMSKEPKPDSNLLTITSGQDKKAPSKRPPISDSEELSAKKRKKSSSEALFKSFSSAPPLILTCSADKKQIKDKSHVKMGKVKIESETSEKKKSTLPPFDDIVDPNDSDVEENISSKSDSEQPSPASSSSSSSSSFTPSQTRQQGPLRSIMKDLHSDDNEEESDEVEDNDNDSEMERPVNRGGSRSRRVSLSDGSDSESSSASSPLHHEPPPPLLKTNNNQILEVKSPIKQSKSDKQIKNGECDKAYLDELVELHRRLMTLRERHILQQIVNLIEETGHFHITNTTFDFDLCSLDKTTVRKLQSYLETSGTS
* hit, by the source's call; u = inconclusive; x = no result given.

SMILES	PfHsp90 set2	DENV2 CPE rescue	S100A4 MyoIIA	Cneo AK release	rRNA inh HTS	AF4-AF9 inh
C[C@H](CO)N1C[C@H](C)[C@@H](CN(C)S(=O)(=O)c2ccc(F)cc2)Oc2ccc(NS(=O)(=O)c3ccc(F)cc3)cc2CC1=O	x	-9	11	-5	-4	4
CN1c2ccc(C3=CCCCC3)cc2[C@@H]2[C@@H](CCN2C(=O)C2CCC2)[C@@H]1CO	x	16	4	x	-15	28*
CNC[C@@H]1Oc2ccc(NS(=O)(=O)c3ccc(OC)cc3)cc2CC(=O)N([C@@H](C)CO)C[C@H]1C	x	-5	2	0	6	-4
COC(=O)[C@]1(Cc2ccccc2)N[C@H](CN(C)S(=O)(=O)c2ccc(C)cc2)[C@@H]2C(=O)N(Cc3ccccc3)C(=O)[C@@H]21	-3	24*	3	0	6	-1
CCNC(=O)Nc1ccc2c(c1)C(=O)N(C)[C@H]1CC[C@@H](CC(=O)N[C@H](C)c3ccccc3)O[C@H]1CO2	x	1	-2	-11	3	-6
Cc1ccc(S(=O)(=O)N(C)C[C@@H]2OCCCC[C@H](C)Oc3ccc(NC(=O)Nc4ccc(F)cc4)cc3C(=O)N([C@@H](C)CO)C[C@@H]2C)cc1	x	-1	-9	-1	2	0
COc1ccc(OCCN2C(=O)NC(C)(c3ccc(C)cc3)C2=O)cc1 (configuration not stated)	0	x	x	-4	x	x
Fc1ccc(CCN2CCN=C2Nc2ccccc2)cc1	2	124*	7	-2	22	-6
Cc1cc(C(=O)COC(=O)c2ccc(O)cc2)c(C)n1-c1ccccc1F	-21	4	-2	x	-29*	3
COc1ccc(-c2cn(CC[C@@H]3CC[C@H](NC(=O)Nc4ccc(F)cc4)[C@@H](CO)O3)nn2)cc1	x	50*	-3	x	-1	-3
COc1cccc2c1C(=O)c1c(O)c3c(c(O)c1C2=O)C[C@@](O)(C(=O)CO)C[C@@H]3O[C@H]1C[C@H](N)[C@H](O)[C@H](C)O1	23	-2	178*	1	x	19
O=C(Nc1cccc(-n2cnnn2)c1)C1CCCN(C(=O)Cc2cccc(Cl)c2)C1 (configuration not stated)	x	61*	1	-3	2	0
C[C@@H]1CN([C@@H](C)CO)C(=O)c2cc(NS(=O)(=O)c3cccs3)ccc2O[C@H]1CN(C)Cc1ccc(Cl)c(Cl)c1	x	-6	14	6	-8	8
CCc1ccc(C2c3[nH]c4ccccc4c3CCN2C(=O)CN2CCN(CC)CC2)cc1 (configuration not stated)	-1	-2	3	x	-59	31*
CCCC(=O)Nc1ccc2c(c1)OC[C@H](C)N(C(=O)c1cnccn1)C[C@@H](C)[C@H](OC)CN(C)C2=O	x	8	-1	-4	1	0
O=C(c1ccccc1)N1CC2(C1)[C@@H](c1ccccc1)[C@@H](CO)N2Cc1ccccn1	x	21*	11	x	-3	0
Cc1cc(N=Nc2ccccc2C(=O)O)c(C)c(C)c1O	100*	4	-26	x	5	x
Cc1ccc(S(=O)(=O)N(C)C[C@@H]2OCCCC[C@H](C)Oc3ccc(NC(=O)NC4CCCCC4)cc3C(=O)N([C@@H](C)CO)C[C@H]2C)cc1	x	-5	-1	1	3	26*
CC(=O)Cn1ncc(N2CCCCC2)c(Cl)c1=O	-7	-1	-4	x	-5	-3
CCC(=O)N1CC[C@@H]2[C@H]1c1cc(-c3cccc(OC)c3)ccc1N(C)[C@@H]2CO	x	-11	-3	1	0	3
Clc1cccc(OCCCN2CCCC2)c1Cl	1	-6	0	x	11	0
